Measured values published in publication PMC2865857 (Journal of molecular biology, 2010).
Where no end group is shown, it is not given here. [ ]: non-standard residue; d: D form. Lys(Me2) = CN(C)CCCC[C@H](N)C(=O)O

Columns and labels:
[1] = target: T1, human 53BP1 tandem Tudor domain (Homo sapiens, UniProt Q12888); assay: Binding of peptides to the 53BP1 tandem Tudor domain by tryptophan fluorescence; details: for decrease in binding affinity relative to p53K382me2: ratio of Kd values, 25°C (Fig. 2a, b; Fig. 3e)
In short: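 Synthetic Fmoc-made peptides were HPLC-purified. Intrinsic tryptophan fluorescence was measured at 25°C on 0.5 μM protein with increasing peptide, exciting at 295 nm and recording emission at 305–405 nm over three scans. Kd came from a nonlinear quadratic binding fit, averaged over three experiments ± SD.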

[2] = target: T1, human 53BP1 tandem Tudor domain; assay: other fluorescence titration

decrease in binding affinity relative to p53K382me2 ([1]; tryptophan fluorescence) | Compound | also measured
22 fold | p53K370me2: p53 peptide (366–375) dimethylated at Lys370 (SSHL[Lys(Me2)]SKKGQ) | –
– | p53K382me2L383A: p53K382me2 peptide (377–386) with Leu383 replaced (TSRHK[Lys(Me2)]AMFK) | effect of residue replacement on the Kd relative to p53K382me2 (in words) ([1]; tryptophan fluorescence, 25°C (Fig. 2a)): virtually no effect
16 fold | p53H380AK382me2: p53K382me2 peptide (377–386) with His380 substituted with Ala (TSRAK[Lys(Me2)]LMFK) | –
– | unmodified p53 peptide: unmodified p53 peptide, residues 377–386 (TSRHKKLMFK; UniProt P04637 377-386, looked up, fragment) | association of 53BP1 tandem Tudor domain with peptide (in words) ([1]; Fig. 2a, measured by tryptophan fluorescence or Isothermal Titration Calorimetry): does not associate
– | CSCC[C@H](NC(=O)[C@H](CC(C)C)NC(=O)[C@H](CCCCN(C)C)NC(=O)[C@H](CCCCN)NC(=O)[C@H](Cc1c[nH]cn1)NC(=O)[C@H](CCCNC(=N)N)NC(=O)[C@H](CO)NC(=O)[C@@H](N)[C@@H](C)O)C(=O)N[C@@H](Cc1ccccc1)C(=O)N[C@@H](CCCCN)C(=O)O [p53K382me2] | Kd [1]: 0.9 µM
22 fold | p53K372me2: p53 peptide (367–377) dimethylated at Lys372 (SHLKS[Lys(Me2)]KGQST) | –
11 fold | p53K381AK382me2: p53K382me2 peptide (377–386) with Lys381 substituted with Ala (TSRHA[Lys(Me2)]LMFK) | –
– | H4K20me2 peptide (15–23) (from UniProt P62805 16-24) | Kd [2]: 1.3 µM
